Assay [1] addresses T1, Type-1 angiotensin II receptor A (Rattus norvegicus) (UniProt P25095).
T1 sequence (whole entry): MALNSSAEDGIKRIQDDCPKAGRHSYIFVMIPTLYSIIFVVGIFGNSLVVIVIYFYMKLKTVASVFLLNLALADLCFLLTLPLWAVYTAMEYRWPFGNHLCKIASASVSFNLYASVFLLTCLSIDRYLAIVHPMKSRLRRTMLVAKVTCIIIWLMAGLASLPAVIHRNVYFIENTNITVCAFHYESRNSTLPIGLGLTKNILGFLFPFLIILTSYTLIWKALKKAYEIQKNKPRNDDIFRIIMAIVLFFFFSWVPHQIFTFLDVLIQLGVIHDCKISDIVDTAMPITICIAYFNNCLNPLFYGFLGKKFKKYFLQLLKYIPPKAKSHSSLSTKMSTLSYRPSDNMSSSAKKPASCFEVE
As to the kind of experiment: (§1) Antagonist activity at AT1 receptor in rat aorta. In kind it is functional, tissue-based.

For assay [2], the target named is T2, Type-1 angiotensin II receptor A (Rattus norvegicus, UniProt P25095).
T2 sequence (P25095 whole entry): T1 sequence (whole entry)
The assay is described as §1. The format is functional, tissue-based. Conditions: read-out: pA2 (converted).

Assay [3] relates to Rattus norvegicus. As to the kind of experiment: Antihypertensive activity against desoxycortisone-induced hypertension in rat assessed as decrease in mean arterial blood pressure at 3 mg/kg, ip. In kind it is functional, Artery. Particulars: route intraperitoneal. The gist of the method:
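Hypertension induced in rats with desoxycortisone acetate 40 mg kg-1 s.c. Mean arterial blood pressure recorded through a carotid artery cannula connected to a pressure transducer. Test agents were given intraperitoneally. The dose-finding series used 0.1–30.0 mg kg-1, and the remaining agents were tested at 1.0, 3.0 and 10.0 mg kg-1.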

The subject of assay [4] is Rattus norvegicus. As to the kind of experiment: Antihypertensive activity against desoxycortisone-induced hypertension in rat assessed as decrease in mean arterial blood pressure at 5 mg/kg, ip. The format is functional, Artery. Conditions: route intraperitoneal.

Turning to `CCCCc1nc2cc(NC(=O)CCC)ccc2n1Cc1ccc(-c2ccccc2C(=O)O)cc1`, in assay [1], the pA10 was 4.4. Further, in assay [2], the Kb was 79.4 nM. For the same compound, the Activity with Rattus norvegicus [3] is listed as 26.4 mmHg.

Consider `CCCCc1nc2cc(NC(C)=O)ccc2n1Cc1ccc(-c2ccccc2C(=O)O)cc1`, for which the pA10 in assay [1] is 5.9. In assay [2], the Kb is 10 nM. Moreover, in the assay with Rattus norvegicus [3], the Activity is reported as 33.5 mmHg.

In turn, `CCCCc1nc2cc(NC(=O)CC)ccc2n1Cc1ccc(-c2ccccc2C(=O)O)cc1` returned a pA10 in assay [1] of 4.7. For the same compound, the Kb in assay [2] was 20 nM. In addition, the Activity in the assay with Rattus norvegicus [3] turned out to be 36.2 mmHg.

`CCCCC(=O)Nc1ccc2c(c1)nc(CCCC)n2Cc1ccc(-c2ccccc2C(=O)O)cc1` came in with a pA10 in assay [1] of 3.7. For the same compound, the Kb in assay [2] was 398 nM. Also, the Activity with Rattus norvegicus [3] is 21.7 mmHg.

Take `CCCCc1nc2cc(NC(=O)c3ccccc3)ccc2n1Cc1ccc(-c2ccccc2C(=O)O)cc1`: the pA10 in assay [1] came out at 6. The Kb in assay [2] is 251 nM. Also, the Activity in the assay with Rattus norvegicus [3] is listed as 19.8 mmHg.

In the case of `CCCCc1nc2cc(NC(=O)c3ccc(Cl)cc3)ccc2n1Cc1ccc(-c2ccccc2C(=O)O)cc1`, in assay [1], the pA10 is 5.4. In assay [2], the Kb is 631 nM. Further, the Activity with Rattus norvegicus [3] was determined as 12 mmHg.

In assay [1], `CCOc1nc2cccc(C(=O)O)c2n1Cc1ccc(-c2ccccc2-c2nnn[nH]2)cc1` registered a pA10 of 7.1. Further, the Kb in assay [2] is 10 nM. In addition, the Activity in the assay on Rattus norvegicus [4] was 31.8 mmHg.

In assay [1], `CCCCc1nc(Cl)c(CO)n1Cc1ccc(-c2ccccc2-c2nnn[nH]2)cc1` [LOSARTAN] gave a pA10 of 6.5. Further, in the assay with Rattus norvegicus [4], the Activity was 29.7 mmHg.

In assay [1], `CCCCc1nc2cc(NC(=O)c3ccccc3Cl)ccc2n1Cc1ccc(-c2ccccc2C(=O)O)cc1` displayed a pA10 of 5.8. For the same compound, in assay [2], the Kb is 316 nM. Also, in the assay with Rattus norvegicus [3], the Activity worked out at 20.3 mmHg.

As to `CCCCc1nc2cc(N)ccc2n1Cc1ccc(-c2ccccc2C(=O)O)cc1`, the pA10 in assay [1] stood at 7. Further, the Kb in assay [2] is 15.8 nM. In addition, the Activity in the assay on Rattus norvegicus [3] was determined as 33.3 mmHg.

Source of the values: ChEMBL document CHEMBL1156704, “Angiotensin II--AT1 receptor antagonists: design, synthesis and evaluation of substituted carboxamido benzimidazole derivatives” (Eur J Med Chem, 2008).
